Measured values: ChEMBL document CHEMBL1142664, “Synthesis and biological evaluation of a new series of 2,3,5-substituted [1,2,4]-thiadiazoles as modulators of adenosine A1 receptors and their molecular mechanism of action” (J Med Chem, 2005)

Experiments:
[1] = biological target: T1, Adenosine receptor A1 (Homo sapiens) (UniProt P30542); assay: Inhibition of [3H]CCPA binding to human Adenosine A1 receptor at 10e-7 M
T1 sequence (whole entry): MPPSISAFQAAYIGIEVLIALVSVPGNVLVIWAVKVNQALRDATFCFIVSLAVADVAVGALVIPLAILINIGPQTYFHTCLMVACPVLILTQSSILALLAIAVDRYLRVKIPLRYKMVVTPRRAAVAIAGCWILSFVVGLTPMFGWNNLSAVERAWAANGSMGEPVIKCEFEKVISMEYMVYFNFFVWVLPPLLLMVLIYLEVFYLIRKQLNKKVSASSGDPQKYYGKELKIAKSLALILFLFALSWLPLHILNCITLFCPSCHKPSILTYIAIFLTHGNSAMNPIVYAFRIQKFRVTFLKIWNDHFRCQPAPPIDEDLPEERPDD
Outline: (§1)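 Human A1 receptors expressed in CHO-cell membranes, incubated 60 min at 25 °C in 50 mM Tris-HCl (pH 7.4) with the compound at a fixed concentration. Conditions were [3H]CCPA ~1.0 nM with 20 µg protein, or [3H]DPCPX ~1.6 nM with 10 µg protein. Nonspecific binding was defined with 10 µM DPCPX, and samples were filtered and counted. Results are % specific binding remaining, as means of three experiments in duplicate.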

[2] = biological target: T1, Adenosine receptor A1 (Homo sapiens); assay: Inhibition of [3H]CCPA binding to human Adenosine A1 receptor at 10e-6 M; outline: as §1
[3] = biological target: T1, Adenosine receptor A1 (Homo sapiens); assay: Inhibition of [3H]DPCPX binding to human Adenosine A1 receptor at 10e-6 M; outline: as §1
[4] = biological target: T1, Adenosine receptor A1 (Homo sapiens); assay: Association constant for [3H]CCPA binding to Adenosine A1 receptor in the presence of compound
Outline: (§2)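 Kinetics on membranes (30 µg) from CHO cells expressing recombinant human A1 receptors, using [3H]CCPA at 1 nM, with or without compound. Association was started by adding membranes to the radioligand. For dissociation, membranes were preloaded with radioligand for 60 min at 25 °C, then 100 µM 8-cyclopentyltheophylline was added. Bound ligand was separated by GF/B filtration and counted by scintillation; t1/2 and rate constants were derived.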

[5] = biological target: T1, Adenosine receptor A1 (Homo sapiens); assay: Dissociation constant for [3H]-CCPA binding to Adenosine A1 receptor in the presence of compound; outline: as §2
[6] = biological target: T1, Adenosine receptor A1 (Homo sapiens); assay: Dissociation half life of [3H]CCPA binding to Adenosine A1 receptor; outline: as §2
[7] = biological target: T1, Adenosine receptor A1 (Homo sapiens); assay: Association half life for [3H]CCPA binding to Adenosine A1 receptor in the presence of compound; outline: as §2
[8] = biological target: T1, Adenosine receptor A1 (Homo sapiens); assay: Dissociation half life for [3H]CCPA binding to Adenosine A1 receptor in the presence of compound; outline: as §2
[9] = biological target: T1, Adenosine receptor A1 (Homo sapiens); assay: Association half life for [3H]-CCPA binding to Adenosine A1 receptor in the presence of compound; outline: as §2

Structure (SMILES)	Specific binding [1] [%]	Specific binding [2] [%]	Specific binding [3] [%]	k on [4] [M⁻¹ s⁻¹]	Koff [5] [min⁻¹]	T1/2 [6] [min]	T1/2 [7] [min]	T1/2 [8] [min]	T1/2 [9] [min]
OCCC/N=c1/nc(-c2ccccc2)n(-c2ccccc2)s1	106	27	127						
CCCC/N=c1/nc(-c2ccccc2)n(-c2cccc(C)c2)s1	99	36	114						
Cc1cccc(-n2s/c(=N\C(C)C)nc2-c2ccccc2)c1	100	29	121						
c1ccc(-c2n/c(=N/C3CCCC3)sn2-c2ccccc2)cc1	100	25	123	4.17e+06	0.058	12	2.9		
Cc1cccc(-n2s/c(=N\Cc3ccccc3)nc2-c2ccccc2)c1	99	66	116						
CC/N=c1/nc(-c2ccccc2)n(-c2cccc(C)c2)s1	100	24	125						
CC(C)/N=c1/nc(-c2ccccc2)n(-c2ccccc2)s1	97	23	126						
CCC/N=c1/nc(-c2ccccc2)n(-c2cccc(C)c2)s1	97	29	126						

More lines, now with the values ahead:

Specific binding [1] [%]	Specific binding [2] [%]	Specific binding [3] [%]	k on [4] [M⁻¹ s⁻¹]	Koff [5] [min⁻¹]	T1/2 [6] [min]	T1/2 [7] [min]	T1/2 [8] [min]	T1/2 [9] [min]	Structure (SMILES)
96	89	107							Cc1cccc(-n2s/c(=N\c3ccccc3)nc2-c2ccccc2)c1
101	27	126							CCCC/N=c1/nc(-c2ccccc2)n(-c2ccccc2)s1
96	35	101							Cc1cccc(-n2s/c(=N/C3CCCC3)nc2-c2ccccc2)c1
101	43	124							c1ccc(C/N=c2\nc(-c3ccccc3)n(-c3ccccc3)s2)cc1
99	20	134							CC/N=c1/nc(-c2ccccc2)n(-c2ccccc2)s1
97	29	142							Cc1cccc(-n2s/c(=N/CCCO)nc2-c2ccccc2)c1
98	26	135							CCC/N=c1/nc(-c2ccccc2)n(-c2ccccc2)s1
104	66	106							c1ccc(/N=c2/nc(-c3ccccc3)n(-c3ccccc3)s2)cc1
97	16	122	5.83e+06	0.056			12.4	2	C/N=c1\nc(C2C=CC=CC2)n(C2C=CC=CC2)s1 (configuration not stated)
96	23	132							C/N=c1/nc(-c2ccccc2)n(-c2cccc(C)c2)s1
